Screening data (PubChem BioAssay)
Diaph act CS – compounds boosting diaphorase resazurin reduction – biochemical, uHTS, resorufin fluorescence, counter-screen for diaphorase-coupled primary assays, primary screen; hit rate 0.005% among 190,000; Diaphorase/resazurin coupled assay, 16 min; stronger effect = higher value; 1 = vehicle wells, 0 = NADH-free wells; activation factor at 20 µM; AID 1229, 2008;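 active means diaphorase activity raised at least twofold by the compound at 20 µM; inactive means activation factor below 2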
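test system = bacterial diaphorase enzyme (C. kluyveri) | quantity = enzyme 0.07 U/mL final | reagent = NADH substrate 0.114 mM plus resazurin dye 0.1 mM, final | incubation = 16 min enzyme reaction, ambient temperature | buffer or medium = HEPES pH 7.4 buffer with MgCl2 and Tween 20 | signal = fluorescence of resorufin, 544 nm excitation, 590 nm emission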
G6PDH counter – L. mesenteroides G6PDH inhibitors, counter-screen for G6PDH-coupled screening assays, biochemical, Leuconostoc mesenteroides enzyme; inhibition, % at 5 µM; glucose-6-phosphate dehydrogenase [Leuconostoc mesenteroides]; hit rate 0.12% among 200,000; Purified L. mesenteroides G6PDH, diaphorase/resazurin coupled fluorescence, 45 min; in the data active means inhibition above about 50%
PMI act satM6P – human PMI activators, high substrate, primary screen, biochemical, fluorescence intensity, near-saturating mannose 6-phosphate. coupled PMI enzyme assay, resazurin fluorescence, 20 min; stronger effect = higher value; 1 = untreated enzyme, 0 = substrate-free blank. Mannose-6-phosphate isomerase (Homo sapiens), P34949. activation factor at 20 µM. hit rate 0.34% among 190,000;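 active means activation factor of 2 or more at 20 µM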
Target sequence (P34949 whole entry, looked up): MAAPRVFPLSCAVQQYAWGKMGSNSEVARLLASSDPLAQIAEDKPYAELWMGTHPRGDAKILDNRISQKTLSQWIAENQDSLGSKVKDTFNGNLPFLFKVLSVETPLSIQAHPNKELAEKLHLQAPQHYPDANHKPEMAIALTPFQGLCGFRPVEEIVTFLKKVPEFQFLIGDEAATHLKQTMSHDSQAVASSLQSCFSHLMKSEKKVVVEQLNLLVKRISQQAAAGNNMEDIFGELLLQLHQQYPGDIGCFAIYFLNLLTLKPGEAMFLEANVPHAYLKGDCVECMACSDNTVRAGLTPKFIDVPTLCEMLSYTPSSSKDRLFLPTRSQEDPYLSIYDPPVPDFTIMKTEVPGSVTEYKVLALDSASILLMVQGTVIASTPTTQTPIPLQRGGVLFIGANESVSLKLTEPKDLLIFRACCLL
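Material: human phosphomannose isomerase with PGI, G6PDH, diaphorase coupling enzymes. Quantity: 15 ng/mL PMI. Medium: HEPES pH 7.4 buffer with MgCl2 and Tween-20. Reagent: Near-saturating mannose-6-phosphate, 1.0 mM. Compound: 20 µM single dose. Times: enzyme reaction with compound 20 min at room temperature. Detection: resorufin fluorescence at Ex 544/Em 590 nm.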
PMI activator – activators of human PMI, primary screen, biochemical, fluorescence intensity, near-Km mannose 6-phosphate. Mannose-6-phosphate isomerase (Homo sapiens), P34949. purified human PMI, coupled resazurin fluorescence, 20 min; stronger effect = higher value; 1 = vehicle control, 0 substrate-free wells. activation factor at 20 µM. hit rate 0.005% among 190,000. AID 1214, 2008;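 active means activation factor of 2 or more at 20 µM, relative to plate controls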
Diaph inh CS – diaphorase inhibitors and chemical oxidizers, primary screen, counter-screen for diaphorase-coupled primary assays, biochemical, uHTS, resorufin fluorescence | inhibition, % at 20 µM | diaphorase resazurin-to-resorufin fluorescence, NADH, 16 min; bacterial (C. kluyveri) enzyme, not human | hit rate 0.69% among 190,000;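 active means primary screen inhibition at 20 µM above a set limit, cut at about 50% in these data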;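 further: plate controls were DMSO with full reaction for no effect and wells lacking NADH for full effect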
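System: Diaphorase enzyme from Clostridium kluyveri | Amount: Enzyme working solution with 0.14 U/mL diaphorase | Benchmarks: No-NADH positive control and DMSO neutral control | Signal: Fluorescence of resorufin formed from resazurin, Ex 544/Em 590 nm | Schedule: 16-min room-temperature incubation before reading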
ROMK mod – ROMK potassium channel modulators, primary screen, cell-based, thallium flux, MLSMR library; Tet-inducible ROMK, thallium flux fluorescence; actives lie on both sides; ATP-sensitive inward rectifier potassium channel 1 (Homo sapiens), P48048; hit rate 2% among 130,000; B-score at 10 µM; AID 1918, 2009;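 active means signal ratio slope over the read window, or its plate-corrected B-score, at least 3 SD from the plate mean, either direction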;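 further: B-score of the F/F0 ratio slope over 7 to 12 s after thallium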
ROMK retest – ROMK channel modulator hit retest, confirmation, cell-based, thallium flux, duplicate, resupplied hits; fluorescence ratio; stronger effect = lower value; hit rate 54% among 3,000; shares compounds with ROMK mod; AID 1917, 2009; normalized thallium flux (F/F0 slope) at 10 µM;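 active means Flux at 10 µM at least 3 SD below or above vehicle control mean in one or both replicates; inconclusive means no clear call, values can overlap the other calls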
The depositor's hits bear a star; u = inconclusive; x = not tested or not shown. Rows were chosen to be rich in hits. Some 2.2% of all compounds tested hit in one or more screens of this group.

SMILES	Diaph act CS	G6PDH counter	PMI act satM6P	PMI activator	Diaph inh CS	ROMK mod	ROMK retest
S=C1NCCNC(=S)NCCOCCOCCOCCN1	1	2.2	1	1.1	0.7	-0.178	x
O=C(COC(=O)c1cc(F)cc(F)c1)Nc1cccnc1Cl	1.1	4.5	1.1	1.1	-5.3	-0.209	x
CCSc1nnc2nc(C)cc(C)n12	1	6.5	1	0.9	0.0	1.91*	0.0797
O=c1[nH]c(CN2CCN(c3ccc([N+](=O)[O-])cc3)CC2)nc2ccsc12	0.9	-0.4	1	1	8.5	-3.49*	0.0595*
O=C(C1CCN(Cc2ccc(F)cc2)CC1)N(CCc1ccccc1)Cc1ccccc1	0.8	-0.8	1	0.9	23.7	-3.45*	0.0462*
COc1cc(/C=C(\C#N)C(=O)Nc2ccccc2C(=O)O)cc(Cl)c1OC	1	-3.1	1.2	1.4	-2.6	-4.58*	0.0571*
Cn1c(CC(=O)c2ccc(Br)cc2)[n+](C)c2ccccc21	1	9.2	1.1	1.2	-0.8	0.0518	x
CCCCc1cc(=O)oc2cc(O)cc(O)c12	0.7	45.8	0.4	0.7	31.3	-1.02	x
CCOCCCNC(=O)/C(C#N)=C/c1ccccc1F	1	-1.6	0.9	1.1	3.8	-3.85*	0.0516*
C[n+]1c2n(c3ccccc31)N=C(c1cc(C(C)(C)C)c(O)c(C(C)(C)C)c1)CS2	1.1	6.0	1	1	-10.4	-5.54*	0.0388*
O=C(NCCc1ccccc1)c1ccc2nc(-c3ccco3)c(-c3ccco3)nc2c1	0.5	24.9	1.1	1.1	49.3	-0.486	x
O=C(CSc1ccc2nnc(-c3cccc(F)c3)n2n1)N1CCCc2ccccc21	0.8	-29.3	1.2	1	16.2	x	x
COc1ccc(C2CC(c3cccs3)=NN2S(C)(=O)=O)cc1OC (centres undefined)	1	14.5	1	1	-0.2	-0.452	x
COc1cc(S(=O)(=O)Nc2ccccc2C)ccc1Cl	0.9	-0.9	0.9	0.9	12.2	x	0.0734
Oc1ccc(/C=N/NC(=S)N/N=C/c2ccc(O)cc2)cc1	0.9	-3.2	1.1	1	12.3	3.3*	0.0927
CN(C)/C=N/c1c(C#N)cnn1-c1ncnc2sc(-c3ccccc3)cc12	0.8	-1.6	1	1	17.5	x	0.0628*
CCCn1c(SCC(=O)NCc2ccc(Cl)cc2)n[nH]c1=O	1	9.5	1	1.1	1.4	-0.0507	x
N#C/C(=C\c1cccs1)C(=O)c1ccccc1Cl	x	x	x	x	x	x	0.0517*
Cc1cccc(COCC(Cc2ccccc2)N2CCN(C(=O)c3cccc(Cl)c3)CCC2=O)c1 (centres undefined)	0.9	5.9	1.1	1	14.6	-2.93*	0.0536*
O=C(/C=C/c1ccccc1)CC(O)(c1ccccc1)C(F)(F)F (centres undefined)	0.9	0.2	1	1	7.6	-4.78*	0.0517*
CN(C)CCCNC(=O)c1ccc(Oc2ccccc2)cc1	1	5.9	1.1	1.1	2.4	-0.0327	x
O=C1c2ccccc2S(=O)(=O)N1CC1CC(c2ccccc2)=NO1 (centres undefined)	0.8	1.4	1	1.1	23.3	2.09*	0.0675*
COc1ccccc1N=C(C)C1=C(O)CC(c2ccccc2)CC1=O (centres undefined)	0.9	7.6	0.9	0.9	11.3	8*	0.0823
COC(=O)CNC(=O)CCCCC(=O)NCC(=O)OC	0.9	4.4	1	1.1	13.3	x	x
CCCc1ccc(Oc2cn[nH]c2-c2ccc(O)c(C)c2O)cc1	0.8	-14.4	0.9	0.9	20.5	-4.04*	0.0584*
SMILES	Diaph act CS	G6PDH counter	PMI act satM6P	PMI activator	Diaph inh CS	ROMK mod	ROMK retest
Cc1cc(/C=C2\Sc3ccccc3N2C)cc(C)[n+]1CC1CCCO1 (centres undefined)	1	-3.7	0.9	1	4.2	-4.83*	0.028*
CCCC(=O)Nc1cccc(C(=O)Nc2ccccc2OCC)c1	0.9	13.3	1	1	7.0	0.381	x
CCCCNc1cc(C)nc(NCc2ccccc2)n1	1.1	5.3	1	1	-10.0	-4.09*	0.0505*
COC(=O)C1C(=O)C2=C(CC1C)NC(C)=C(C(=O)OCCOc1ccccc1)C2c1ccc(C)o1 (centres undefined)	0.7	5.4	0.8	1	33.0	-3.95*	0.0658*
CCOC(=O)Cc1csc(NC(=O)c2cc3c(s2)CCCC3)n1	0.9	-3.1	0.9	1	10.1	-0.241	x
N#C/C(=C/c1ccncc1)c1nc2ccccc2c(=O)[nH]1	x	x	x	x	x	-6.62*	0.042*
COc1ccc(CC(=O)Nc2cccc(-c3nnc(-c4ccc(C)cc4)o3)c2)cc1OC	1	3.7	1	1	-4.2	0.362	x
COc1ccc(NC(=S)NCCN2CCC(C)CC2)cc1Cl	0.8	4.0	0.9	0.8	15.9	-0.927	x
CCn1c(=O)c2c3c(sc2n2c(=S)[nH]nc12)CCC3	0.8	2.5	1	1	21.1	2.34*	0.0787
Cc1nn(CCOc2cccc(Br)c2)c(C)c1[N+](=O)[O-]	0.9	12.1	0.9	0.9	12.9	-0.682	x
NC1=CC(=O)c2cccc3cccc1c23	0.4	21.9	0.6	0.4	63.0*	-3.76*	0.0513*
c1ccc(Cc2nnc(N3CCCCC3)c3ccccc23)cc1	0.9	-6.8	1	1	5.8	-2.25*	0.0669*
COc1ccccc1N=Cc1c(C)c(C#N)c2[nH]c3ccccc3n2c1=O	0.8	11.6	0.7	1	21.8	-3.27*	0.0666*
CSc1ccc(/C=C(\C#N)C(=O)NC2CCCCC2C)cc1 (centres undefined)	0.8	-7.1	0.9	1	16.1	-3.12*	0.0465*
